Sampled rows, rich in hits. Any-hit rate of the full collection: about 2.5%.
SENP1 FRET inh: blocks the human SENP1 SUMO protease catalytic domain; AID 624204; Q9P0U3; inhibition, % at 10 µM; 0.21% of 360,000 active; recombinant SENP1 catalytic domain, CyPet-SUMO1-YPet FRET cleavage;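 active = inhibition at least 30% at 10 µM, raw YFP signal under a set limit, fluorescence ratio 0.5 to 1.5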;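 note: 0% = enzyme with DMSO and 100% = no enzyme wells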
Target sequence (Q9P0U3 419-644 limits assumed): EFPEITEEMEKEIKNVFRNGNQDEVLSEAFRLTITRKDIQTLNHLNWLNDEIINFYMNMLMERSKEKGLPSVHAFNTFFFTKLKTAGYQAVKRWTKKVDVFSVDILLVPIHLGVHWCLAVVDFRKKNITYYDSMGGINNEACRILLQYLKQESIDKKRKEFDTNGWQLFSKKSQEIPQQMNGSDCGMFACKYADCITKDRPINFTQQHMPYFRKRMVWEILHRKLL
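Test system: recombinant human SENP1 catalytic domain, His6-tagged / Medium: pH 8 Tris buffer with EDTA, NaCl, BME, BSA, NP40, catalase / Also added: SUMO1 FRET substrate flanked by Cypet and Ypet, 25 nM / Times: 50 min reaction at room temperature / Signal: FRET, CFP and YFP emission / Control set: no-enzyme low control and enzyme-plus-DMSO high control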
B2AR ag: agonists of human beta-2 adrenergic receptor inducing internalization; P07550; Am2.2-beta2AR cells, FAP receptor internalization, flow cytometry; response, % (concentration not given with the values); 0.43% of 340,000 active; AID 504454;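 active = response above a set limit, near 3 SD of response in nonfluorescent compounds, cut at about 42% in these data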
Target sequence (P07550 whole entry, looked up): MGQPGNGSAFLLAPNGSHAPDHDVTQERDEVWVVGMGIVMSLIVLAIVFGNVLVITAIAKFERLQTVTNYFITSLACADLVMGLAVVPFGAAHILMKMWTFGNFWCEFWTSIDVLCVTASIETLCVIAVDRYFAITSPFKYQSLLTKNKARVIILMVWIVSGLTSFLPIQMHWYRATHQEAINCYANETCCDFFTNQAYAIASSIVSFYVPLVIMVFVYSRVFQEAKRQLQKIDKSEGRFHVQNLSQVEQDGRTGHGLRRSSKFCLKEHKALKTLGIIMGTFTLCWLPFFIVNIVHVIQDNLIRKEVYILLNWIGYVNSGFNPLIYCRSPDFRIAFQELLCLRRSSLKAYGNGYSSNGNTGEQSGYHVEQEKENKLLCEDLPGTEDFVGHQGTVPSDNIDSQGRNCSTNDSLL
NadD block: NadD (S. aureus) enzyme inhibition; purified NadD enzyme, colorimetric absorbance read-out; inhibition, % at 20 µM; 0.78% of 360,000 active; AID 602399; in the data active = inhibition above about 26%
GRK2 aptamer HTS: inhibitors of human GRK2 displacing RNA aptamer. P25098. 0.59% of 330,000 active. inhibition of aptamer binding, % at 10 µM. bead flow cytometry, FAM-aptamer displacement from GRK2;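 active = inhibition of aptamer binding above 40%, roughly 3 SD of noise, on plates passing a quality check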;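 note: median bead fluorescence of bound FAM aptamer so fluorescent compounds give negative values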
ABHD5 PLIN5 PPI: inhibitors of human ABHD5-perilipin-5 interaction; Q00G26+Q8WTS1; Split G. princeps luciferase complementation, luminescence, 4 h; inhibition, % at 4 µM; 0.78% of 360,000 active; AID 602281;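 active = inhibition above the mean inhibition across every tested compound plus 3 SD, cut at about 22% in these data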;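 note: 0% = DMSO only wells and the 100% control is not disclosed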
NadD conf: NadD (S. aureus) inhibition, single concentration confirmation | shares compounds with NadD block | purified S. aureus NadD, colorimetric enzyme assay | inhibition, % at 20 µM | AID 624309 | 13% of 2,000 active; in the data active = inhibition mostly above about 42%, no sharp cut-off; inactive = mostly below about 42%
Starred values were filed as active, the others as inactive; / = not tested or not shown.

SMILES | SENP1 FRET inh | B2AR ag | NadD block | GRK2 aptamer HTS | ABHD5 PLIN5 PPI | NadD conf
Cc1cccc(C)c1NC(=O)C(c1ccc(C(F)(F)F)cc1)n1c(=O)c(-c2ccccc2)nc2ccccc21 (stereo not drawn) | 3 | / | / | / | -15 | /
Cc1ccc(NC(=O)CC(=O)c2ccc([N+](=O)[O-])cc2)cc1S(=O)(=O)Nc1cccc(Cl)c1 | 4 | 5 | 37* | 0 | 1 | 35
COc1ccc(N/C(=N/c2nc(C)cc(C)n2)NC(=O)Nc2ccc(Cl)c(Cl)c2)c(OC)c1 | 3 | -6 | 33* | 0 | 0 | 1
N=C1SC(c2ccccc2)C(=O)N1c1ncc(Cc2ccccc2)s1 (stereo not drawn) | 0 | -2 | 12 | 0 | -11 | /
CC(C)c1ccc(NC(=O)COc2ccc(S(=O)(=O)N3CCOCC3)cc2)cc1 | 0 | -1 | 46* | 0 | -1 | 1
COc1ccccc1N1CCN(C(=O)/C=C/c2cccc([N+](=O)[O-])c2)CC1 | -1 | 5 | 2 | 1 | -1 | /
COCCn1c(=NC(=O)c2ccc(S(=O)(=O)N3CCOCC3)cc2)sc2cc(S(N)(=O)=O)ccc21 | 1 | 6 | 5 | 0 | 5 | /
COc1ccc(/C=C/C(=O)NC(=S)Nc2ccc(S(=O)(=O)N=C(N)N)cc2)cc1OC | -20 | 3 | 30* | 0 | 6 | -3
CC1(C)CC(=O)C2=C(C1)NC1=C(C(=O)c3ccccc31)C2c1ccccc1 (stereo not drawn) | 1 | -11 | 2 | 3 | 10 | /
COc1ccc(/C=C/C(=O)NC(=S)Nc2ccc(S(=O)(=O)Nc3cc(OC)ncn3)cc2)cc1 | -6 | 8 | 54* | / | -2 | 35
Cc1nc(NC(=O)c2ccco2)sc1-c1csc(Nc2ccc(Cl)cc2Cl)n1 | -39 | 17 | 53* | 4 | -16 | 28
O=[N+]([O-])c1ccc(/C=N/Nc2nc(-c3ccccc3)c3cc(Br)ccc3n2)o1 | -20 | -37 | 41* | 0 | 2 | 12
Cc1cc(Cl)ccc1OCC(=O)Nn1c(C)ccc1C | -3 | 3 | 41* | 0 | 3 | 4
O=C(N/N=C/c1ccccc1)c1[nH]c2ccc(Br)cc2c1-c1ccccc1 | 3 | 20 | 34* | 2 | -9 | 44
O=C(C1CC(=O)N(c2ccc3c(c2)OCCO3)C1)N1CCN(S(=O)(=O)c2ccccc2F)CC1 (stereo not drawn) | -3 | 0 | 4 | / | 1 | /
COCCn1c(=NC(=O)c2sc3ccccc3c2Cl)sc2cc(S(N)(=O)=O)ccc21 | -1 | 23 | 29* | 2 | 0 | 17
CCn1c(C)nc2cc(C(=O)NN=Cc3ccc([N+](=O)[O-])cc3)ccc21 | 3 | -2 | -2 | 0 | 9 | /
CC1CCCN(C(=S)SCC(=O)c2cc(Br)cc(Br)c2O)C1 (stereo not drawn) | -41 | 9 | 64* | 1 | -9 | 10
O=C(Nc1ccc2c(c1)OCCO2)C(c1ccncc1)n1c(=O)c(-c2ccco2)nc2ccccc21 (stereo not drawn) | -7 | / | / | / | 11 | /
Cc1ccc2nc(N/N=C\c3ccc([N+](=O)[O-])o3)nc(-c3ccccc3)c2c1 | -20 | -3 | 37* | 8 | -1 | 11
CCOC1=C2CN(S(=O)(=O)c3ccc(C)cc3)[C@@H](c3cccc4ccccc34)C[C@H]2[C@H]2C(=O)N(c3ccccc3)C(=O)[C@H]2C1 | 8 | / | 11 | / | -2 | /
Cc1ccc2[nH]c(=O)c(C3C(C#N)=C(N)Oc4c3ccc3cccnc43)cc2c1 (stereo not drawn) | -77 | -5 | 45* | 5 | 7 | 21
CCn1c2ccccc2c2cc(/C=N/n3c(-c4cc(C)[nH]n4)n[nH]c3=S)ccc21 | 0 | 2 | 62* | 4 | -7 | 63*
Cn1c(=O)c2c([nH]c(=S)n2Cc2ccc(Cl)cc2)n(C)c1=O | 1 | -3 | 32* | 0 | -19 | 35
N#C/C(=C(/O)CN1CCN(c2ccccc2F)CC1)c1nc(-c2ccccc2)cs1 | -93 | 8 | 31* | 0 | -6 | 25
SMILES | SENP1 FRET inh | B2AR ag | NadD block | GRK2 aptamer HTS | ABHD5 PLIN5 PPI | NadD conf
CCOc1ccc(CCN2C(=S)N([C@@H](CC(C)C)CN3CCCC3CN3C(=S)NC[C@@H]3Cc3ccc(O)cc3)C[C@@H]2CC(C)C)cc1 (stereo partly drawn) | 2 | -11 | 36* | / | -5 | 7
CCOc1ccc(S(=O)(=O)Nc2cc(S(=O)(=O)N3CCOCC3)ccc2OC)cc1 | 1 | -4 | -5 | 0 | 2 | /
COc1ccc(C(=O)C(OC(=O)c2ccc(C)c(NC(C)=O)c2)c2ccccc2)cc1 (stereo not drawn) | 3 | -3 | -7 | 1 | -4 | /
CC(C)c1ccccc1NC(=O)CN1C(=O)c2ccccc2C1=O | 0 | -1 | 3 | 0 | 5 | /
O=CNn1cnc2c(oc3nc(-c4ccccc4)cc(-c4ccco4)c32)c1=O | 2 | -7 | 36* | 2 | 6 | 5
O=C(NCc1cccc(OC(F)(F)F)c1)c1cccc2c1C(=O)c1ccc(-c3ccc(F)cc3OCc3ccccc3)cc1S2(=O)=O | -2 | -7 | 48* | 2 | -3 | 33
Cc1ccc2nc(N3C(=O)C(O)=C(C(=O)c4ccco4)C3c3ccc(C)o3)sc2c1 (stereo not drawn) | -37 | 3 | 26* | 5 | -5 | 35
Cc1cc(=O)n2[nH]c(-c3ccsc3-n3c(C)ccc3C)cc2n1 | -16 | 22 | 31* | 0 | 7 | 16
COc1ccc2c(c1)C(=O)N1[C@H]3c4cc(Br)ccc4OC[C@@H]3[C@H](c3ccccc3)[C@]1(C)C(=O)N2 | -8 | 5 | 30* | 0 | -2 | 25
COc1ccc(C)cc1-n1c(SCC(=O)Nc2cc(C)on2)nc2ccccc2c1=O | 3 | -3 | -1 | 0 | -2 | /
O=C(NCc1nc2ccccc2[nH]1)C1=C[C@H](c2ccc(Br)cc2)C[C@H](OCc2ccc(CO)cc2)O1 | -3 | 17 | 11 | 0 | 5 | /
CC(C)(C)OC(=O)C[C@H]1C/C=C\C[C@H](CC(=O)NCCO)C(=O)NC[C@H](c2ccccc2)OC1=O | -2 | -2 | -7 | 3 | 1 | /
C#Cc1ccc([C@H]2C=C(C(=O)NCc3nc4ccccc4[nH]3)O[C@@H](OCc3ccc(CO)cc3)C2)cc1 | -9 | 1 | 33* | 2 | 4 | 46*
O=S(=O)(c1cc(F)ccc1F)N1CCN2CCCC2C1 (stereo not drawn) | -1 | 3 | -3 | 0 | 10 | /
CN1CCN(C(=O)CCN2C(=O)/C(=C\c3ccc(Cl)cc3)SC2=S)CC1 | 3 | -5 | -6 | 0 | -3 | /
CC(C)[C@H](N)c1cn([C@@H](CO)C(=O)N2CCNCC2)nn1 | 2 | -2 | -2 | 4 | 2 | /
